For four molecules, Activity results are on record in ChEMBL document CHEMBL4673330, “Preparations and antioxidant activities of sesamol and it's derivatives” (Bioorg Med Chem Lett, 2021).

What all share (type): functional
Experiment [1] can be described thus: Antioxidant activity assessed as hydroxyl radical scavenging rate at 0.2 g/L relative to control. The essentials: (§1)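 Hydroxyl radical scavenging was read as absorbance of the reaction solution at 510 nm by a fixed reaction time method. Derivatives were tested at 0.2–1.2 g/L, with sesamol as positive control. Values are means ± SD from at least eight independent experiments, each in triplicate (n = 3), with t-tests (p < 0.05).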

A short description of experiment [2]: Antioxidant activity assessed as reduction of potassium ferricyanide trivalent iron into potassium ferrocyanide bivalent iron and ferrous iron by measuring eliminate efficiency at 0.8 g/L relative to control. More on the design: scale not given: the % may be the effect or the level left. In outline: (§2)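 Reducing capacity was read as absorbance at 700 nm, where higher absorbance means greater reducing ability. Tested at 0.2–1.2 g/L against sesamol as positive control. Values are means from at least eight independent experiments, each in triplicate (n = 3), with t-tests (p < 0.05).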

Experiment [3] can be described thus: Antioxidant activity assessed as reduction in lipid peroxidation by measuring antiperoxide-index at 1 g/L by thiobarbituric acid method relative to control. More on the design: scale not given: the % may be the effect or the level left. In outline:
(§3)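 Anti-lipid-peroxidation (antiperoxide index, %) was tested at 0.2–1.2 g/L, with sesamol as positive control. Values are means ± SD from at least eight independent experiments, each in triplicate (n = 3), with t-tests (p < 0.05).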

The nature of experiment [4]: Antioxidant activity assessed as superoxide anion radical scavenging rate at 1.2 g/L relative to control. In outline:
(§4)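 Pyrocatechol autoxidation in weak alkaline medium produces a coloured intermediate and superoxide anion; the intermediate absorbs maximally at 320 nm. Scavenging rate was measured at 0.2–1.2 g/L, with sesamol as positive control. Values are means ± SD from at least eight independent experiments, each in triplicate (n = 3), with t-tests (p < 0.05).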

Experiment [5] in a line: Antioxidant activity assessed as reduction in lipid peroxidation by measuring antiperoxide-index at 1.2 g/L by thiobarbituric acid method relative to control. More on the design: scale not given: the % may be the effect or the level left. In outline:
as §3

The nature of experiment [6]: Antioxidant activity assessed as hydroxyl radical scavenging rate at 1.2 g/L relative to control. The essentials: as §1
The nature of experiment [7]: Antioxidant activity assessed as reduction in lipid peroxidation by measuring antiperoxide-index at 0.2 g/L by thiobarbituric acid method relative to control. More on the design: scale not given: the % may be the effect or the level left. The essentials: as §3
A short description of experiment [8]: Antioxidant activity assessed as reduction in lipid peroxidation by measuring antiperoxide-index at 0.4 g/L by thiobarbituric acid method relative to control. More on the design: scale not given: the % may be the effect or the level left. In outline: as §3
A short description of experiment [9]: Antioxidant activity assessed as reduction of potassium ferricyanide trivalent iron into potassium ferrocyanide bivalent iron and ferrous iron by measuring eliminate efficiency at 0.2 g/L relative to control. More on the design: scale not given: the % may be the effect or the level left. In outline:
as §2

Experiment [10] in a line: Antioxidant activity assessed as reduction of potassium ferricyanide trivalent iron into potassium ferrocyanide bivalent iron and ferrous iron by measuring eliminate efficiency at 0.4 g/L relative to control. More on the design: scale not given: the % may be the effect or the level left. In outline:
as §2

Experiment [11] is described as follows: Antioxidant activity assessed as superoxide anion radical scavenging rate at 0.4 g/L relative to control. The essentials: as §4
Experiment [12] in a line: Antioxidant activity assessed as hydroxyl radical scavenging rate at 0.8 g/L relative to control. The essentials:
as §1

A short description of experiment [13]: Antioxidant activity assessed as superoxide anion radical scavenging rate at 0.8 g/L relative to control. The essentials:
as §4

Experiment [14] can be described thus: Antioxidant activity assessed as hydroxyl radical scavenging rate at 0.4 g/L relative to control. In outline:
as §1

Experiment [15] is described as follows: Antioxidant activity assessed as superoxide anion radical scavenging rate at 0.6 g/L relative to control. The essentials: as §4
A short description of experiment [16]: Antioxidant activity assessed as hydroxyl radical scavenging rate at 1 g/L relative to control. In outline:
as §1

The nature of experiment [17]: Antioxidant activity assessed as reduction of potassium ferricyanide trivalent iron into potassium ferrocyanide bivalent iron and ferrous iron by measuring eliminate efficiency at 1.2 g/L relative to control. More on the design: scale not given: the % may be the effect or the level left. The essentials: as §2
Experiment [18] can be described thus: Antioxidant activity assessed as reduction of potassium ferricyanide trivalent iron into potassium ferrocyanide bivalent iron and ferrous iron by measuring eliminate efficiency at 1 g/L relative to control. More on the design: scale not given: the % may be the effect or the level left. The essentials:
as §2

A short description of experiment [19]: Antioxidant activity assessed as superoxide anion radical scavenging rate at 0.2 g/L relative to control. In outline:
as §4

The nature of experiment [20]: Antioxidant activity assessed as reduction of potassium ferricyanide trivalent iron into potassium ferrocyanide bivalent iron and ferrous iron by measuring eliminate efficiency at 0.6 g/L relative to control. More on the design: scale not given: the % may be the effect or the level left. The essentials:
as §2

Experiment [21] is described as follows: Antioxidant activity assessed as hydroxyl radical scavenging rate at 0.6 g/L relative to control. The essentials: as §1
Experiment [22] can be described thus: Antioxidant activity assessed as reduction in lipid peroxidation by measuring antiperoxide-index at 0.6 g/L by thiobarbituric acid method relative to control. More on the design: scale not given: the % may be the effect or the level left. The essentials: as §3
Experiment [23] in a line: Antioxidant activity assessed as superoxide anion radical scavenging rate at 1 g/L relative to control. The essentials: as §4
Experiment [24] can be described thus: Antioxidant activity assessed as reduction in lipid peroxidation by measuring antiperoxide-index at 0.8 g/L by thiobarbituric acid method relative to control. More on the design: scale not given: the % may be the effect or the level left. In outline:
as §3

SMILES strings stand for the structures.

`O=C(Oc1ccc2c(c1)OCO2)c1cccc(Cl)c1Cl`: the Activity in experiment [1] worked out at 11.1%; in experiment [2], 59.6%; in experiment [3] it was 64.4%; in experiment [4], 60.5%; in experiment [5] it was 66.4%; in experiment [6], 61%. In addition, the Activity in experiment [7] worked out at 11.3%; in experiment [8], 27.1%; in [9], 11.3%; in experiment [10], 27%; in experiment [11] it was 23.9%; in [12] it was 57.5%. The Activity was 54.5% in experiment [13]; 26.4% in experiment [14]; 45.4% in experiment [15]; 60.4% in [16]; 66.2% in experiment [17]; 65.5% in [18]. For the same molecule, the Activity turned out to be 10.4% in experiment [19]; 51.3% in experiment [20]; 47.9% in experiment [21]; 48.8% in [22]; 59.9% in experiment [23]; 58.6% in [24].

With `O=c1oc2ccc3c(c2c2ccccc12)OCO3`, the Activity in experiment [1] worked out at 16.1%; in [2], 81.6%; in experiment [3], 90%; in experiment [4], 91.1%; in experiment [5], 92.7%; in experiment [6], 88.2%. In addition, the Activity was 15.8% in experiment [7]; 37.9% in experiment [8]; 15.4% in [9]; 37% in [10]; 35.9% in experiment [11]; 83.2% in [12]. Also, the Activity in [13] was 82%; in [14], 38.9%; in experiment [15], 68.3%; in experiment [16], 87.4%; in experiment [17], 90.7%; in [18], 89.8%. Further, the Activity in experiment [19] worked out at 15.6%; in experiment [20] it was 70.4%; in experiment [21] it was 69.3%; in [22] it was 68.2%; in experiment [23], 90.2%; in [24] it was 81.8%.

As for `O=c1oc2ccc3c(c2c2c(Cl)cccc12)OCO3`, the Activity in [1] is 16.1%; in [2], 84.3%; in experiment [3] it was 91.1%; in experiment [4], 88.3%; in experiment [5], 93.8%; in experiment [6], 88.2%. Also, the Activity in [7] was 16%; in experiment [8], 38.4%; in experiment [9], 15.9%; in experiment [10] it was 38.2%; in experiment [11] it was 34.8%; in experiment [12] it was 83.2%. Moreover, the Activity is 79.4% in [13]; 38.7% in [14]; 66.2% in experiment [15]; 87.4% in experiment [16]; 93.6% in experiment [17]; 92.7% in experiment [18]. Besides, the Activity in [19] was 15.2%; in experiment [20] it was 72.6%; in experiment [21] it was 69.3%; in experiment [22] it was 69%; in [23], 87.4%; in experiment [24], 82.8%.

For the molecule `O=C(Oc1ccc2c(c1)OCO2)c1ccc(Cl)cc1Cl`, the Activity in [1] was found to be 12.8%; in experiment [2], 68.1%; in [3], 72.3%; in [4] it was 66.3%; in experiment [5], 74.5%; in experiment [6], 70.6%. For the same molecule, the Activity is 12.7% in [7]; 30.4% in experiment [8]; 12.9% in experiment [9]; 30.9% in experiment [10]; 26.2% in experiment [11]; 66.6% in experiment [12]. Also, the Activity amounted to 59.7% in experiment [13]; 30.7% in experiment [14]; 49.7% in [15]; 69.9% in experiment [16]; 75.7% in [17]; 74.9% in [18]. Also, the Activity in experiment [19] was found to be 11.4%; in experiment [20] it was 58.7%; in experiment [21] it was 55.5%; in [22], 54.8%; in [23] it was 65.6%; in [24], 65.7%.
